Values joined by “and” are separate entries in the source; they are usually repeats but may differ in a detail not shown here. Equal entries are not always repeated.
Test system: Fibroblast
Assay: Multiplex assay against human fibroblast
Format: toxicity, cell-based
Method in brief: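 Imaging took place on a CQ1 microscope at 37°C and 5% CO2 once compound had been added to live cells stained at seeding with Hoechst33342, BioTracker Green Microtubule Cytoskeleton Dye, MitoTracker Red and Annexin V Alexa Fluor 680. CellPathfinder machine-learning gating classed cells as Hoechst high-intensity objects or normal cells, classed normal cells as having healthy, pyknosed or fragmented nuclei, and classed pyknosed cells as mitotic or apoptotic. Tubulin, mitochondrial-mass and membrane-permeability phenotypes are per cents of the healthy-nucleus cells.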

[1] = 12 h, 1 µM, compound concentration 1 uM, replicate 1
[2] = 12 h, 1 µM, compound concentration 1 uM, replicate 2
[3] = 12 h, 10 µM, compound concentration 10 uM, replicate 1
[4] = 12 h, 10 µM, compound concentration 10 uM, replicate 2
[5] = 24 h, 1 µM, compound concentration 1 uM, replicate 1
[6] = 24 h, 1 µM, compound concentration 1 uM, replicate 2
[7] = 24 h, 10 µM, compound concentration 10 uM, replicate 1
[8] = 24 h, 10 µM, compound concentration 10 uM, replicate 2
[9] = 48 h, 1 µM, compound concentration 1 uM, replicate 1
[10] = 48 h, 1 µM, compound concentration 1 uM, replicate 2
[11] = 48 h, 10 µM, compound concentration 10 uM, replicate 1
[12] = 48 h, 10 µM, compound concentration 10 uM, replicate 2

Cl.O=C(O)c1cc(-c2ccc(C3CCNCC3)cc2)c2ccc(-c3ccc(C(F)(F)F)cc3)cc2c1
Population Apoptotic (%) [1]: 65%
Population Fragmented Nuclei (%) [1]: 31%
Population Healthy Nuclei (%) [1]: 31%
Population Hoechst High Intensity Objects (%) [1]: 20%
Population Membrane Permeable-Phenotype (%) [1]: 31%
Population Mitochondria Different-Phenotype (%) [1]: 5%
Population Mitotic Cells (%) [1]: 34%
Population Normal (%) [1]: 79%
Population Pyknosed Nuclei (%) [1]: 37%
Population Tubulin-Different-Phenotype (%) [1]: 21%
Total Cell Count [1]: 77
Population Apoptotic (%) [2]: 50%
Population Fragmented Nuclei (%) [2]: 11%
Population Healthy Nuclei (%) [2]: 83%
Population Hoechst High Intensity Objects (%) [2]: 5%
Population Membrane Permeable-Phenotype (%) [2]: 3%
Population Mitochondria Different-Phenotype (%) [2]: 16%
Population Mitotic Cells (%) [2]: 50%
Population Normal (%) [2]: 94%
Population Pyknosed Nuclei (%) [2]: 5%
Population Tubulin-Different-Phenotype (%) [2]: 36%
Total Cell Count [2]: 60
Population Apoptotic (%) [3]: 62%
Population Fragmented Nuclei (%) [3]: 27%
Population Healthy Nuclei (%) [3]: 40%
Population Hoechst High Intensity Objects (%) [3]: 18%
Population Membrane Permeable-Phenotype (%) [3]: 5%
Population Mitochondria Different-Phenotype (%) [3]: 20%
Population Mitotic Cells (%) [3]: 37%
Population Normal (%) [3]: 81%
Population Pyknosed Nuclei (%) [3]: 32%
Population Tubulin-Different-Phenotype (%) [3]: 57%
Total Cell Count [3]: 122
Population Apoptotic (%) [4]: 60%
Population Fragmented Nuclei (%) [4]: 14%
Population Healthy Nuclei (%) [4]: 64%
Population Hoechst High Intensity Objects (%) [4]: 14%
Population Membrane Permeable-Phenotype (%) [4]: 10%
Population Mitochondria Different-Phenotype (%) [4]: 13%
Population Mitotic Cells (%) [4]: 40%
Population Normal (%) [4]: 85%
Population Pyknosed Nuclei (%) [4]: 21%
Population Tubulin-Different-Phenotype (%) [4]: 23%
Total Cell Count [4]: 38
Population Apoptotic (%) [5]: 62%
Population Fragmented Nuclei (%) [5]: 24%
Population Healthy Nuclei (%) [5]: 47%
Population Hoechst High Intensity Objects (%) [5]: 21%
Population Membrane Permeable-Phenotype (%) [5]: 44%
Population Mitochondria Different-Phenotype (%) [5]: 7%
Population Mitotic Cells (%) [5]: 37%
Population Normal (%) [5]: 78%
Population Pyknosed Nuclei (%) [5]: 28%
Population Tubulin-Different-Phenotype (%) [5]: 44%
Total Cell Count [5]: 73
Population Apoptotic (%) [6]: 20%
Population Fragmented Nuclei (%) [6]: 11%
Population Healthy Nuclei (%) [6]: 79%
Population Hoechst High Intensity Objects (%) [6]: 3%
Population Membrane Permeable-Phenotype (%) [6]: 4%
Population Mitochondria Different-Phenotype (%) [6]: 9%
Population Mitotic Cells (%) [6]: 80%
Population Normal (%) [6]: 96%
Population Pyknosed Nuclei (%) [6]: 9%
Population Tubulin-Different-Phenotype (%) [6]: 30%
Total Cell Count [6]: 62
Population Apoptotic (%) [7]: 53%
Population Fragmented Nuclei (%) [7]: 35%
Population Healthy Nuclei (%) [7]: 36%
Population Hoechst High Intensity Objects (%) [7]: 15%
Population Membrane Permeable-Phenotype (%) [7]: 12%
Population Mitochondria Different-Phenotype (%) [7]: 27%
Population Mitotic Cells (%) [7]: 46%
Population Normal (%) [7]: 84%
Population Pyknosed Nuclei (%) [7]: 28%
Population Tubulin-Different-Phenotype (%) [7]: 62%
Total Cell Count [7]: 131
Population Apoptotic (%) [8]: 61%
Population Fragmented Nuclei (%) [8]: 17%
Population Healthy Nuclei (%) [8]: 61%
Population Hoechst High Intensity Objects (%) [8]: 8%
Population Membrane Permeable-Phenotype (%) [8]: 7%
Population Mitochondria Different-Phenotype (%) [8]: 5%
Population Mitotic Cells (%) [8]: 38%
Population Normal (%) [8]: 91%
Population Pyknosed Nuclei (%) [8]: 20%
Population Tubulin-Different-Phenotype (%) [8]: 16%
Total Cell Count [8]: 56
Population Apoptotic (%) [9]: 50%
Population Fragmented Nuclei (%) [9]: 30%
Population Healthy Nuclei (%) [9]: 40%
Population Hoechst High Intensity Objects (%) [9]: 20%
Population Membrane Permeable-Phenotype (%) [9]: 48%
Population Mitochondria Different-Phenotype (%) [9]: 0%
Population Mitotic Cells (%) [9]: 50%
Population Normal (%) [9]: 79%
Population Pyknosed Nuclei (%) [9]: 29%
Population Tubulin-Different-Phenotype (%) [9]: 40%
Total Cell Count [9]: 78
Population Apoptotic (%) [10]: 100%
Population Fragmented Nuclei (%) [10]: 16%
Population Healthy Nuclei (%) [10]: 82%
Population Hoechst High Intensity Objects (%) [10]: 8%
Population Membrane Permeable-Phenotype (%) [10]: 6%
Population Mitochondria Different-Phenotype (%) [10]: 2%
Population Mitotic Cells (%) [10]: 0%
Population Normal (%) [10]: 91%
Population Pyknosed Nuclei (%) [10]: 1%
Population Tubulin-Different-Phenotype (%) [10]: 26%
Total Cell Count [10]: 104
Population Apoptotic (%) [11]: 76%
Population Fragmented Nuclei (%) [11]: 42%
Population Healthy Nuclei (%) [11]: 46%
Population Hoechst High Intensity Objects (%) [11]: 21%
Population Membrane Permeable-Phenotype (%) [11]: 11%
Population Mitochondria Different-Phenotype (%) [11]: 9%
Population Mitotic Cells (%) [11]: 23%
Population Normal (%) [11]: 78%
Population Pyknosed Nuclei (%) [11]: 11%
Population Tubulin-Different-Phenotype (%) [11]: 37%
Total Cell Count [11]: 146
Population Apoptotic (%) [12]: 100%
Population Fragmented Nuclei (%) [12]: 57%
Population Healthy Nuclei (%) [12]: 38%
Population Hoechst High Intensity Objects (%) [12]: 9%
Population Membrane Permeable-Phenotype (%) [12]: 4%
Population Mitochondria Different-Phenotype (%) [12]: 12%
Population Mitotic Cells (%) [12]: 0%
Population Normal (%) [12]: 90%
Population Pyknosed Nuclei (%) [12]: 3%
Population Tubulin-Different-Phenotype (%) [12]: 58%
Total Cell Count [12]: 139

CNCc1ccccc1-c1csc([C@@H](C)Nc2nc(C)nc3cc(OC)c(OC)cc23)c1 [BAY-293]
Population Apoptotic (%) [3]: 45% and 52%
Population Fragmented Nuclei (%) [3]: 29% and 38%
Population Healthy Nuclei (%) [3]: 45% and 27%
Population Membrane Permeable-Phenotype (%) [3]: 11% and 24%
Population Mitotic Cells (%) [3]: 54% and 47%
Population Normal (%) [3]: 58% and 87%
Population Pyknosed Nuclei (%) [3]: 24% and 33%
Population Apoptotic (%) [4]: 83% and 66%
Population Fragmented Nuclei (%) [4]: 50% and 52%
Population Healthy Nuclei (%) [4]: 17% and 31%
Population Hoechst High Intensity Objects (%) [4]: 34% and 42%
Population Membrane Permeable-Phenotype (%) [4]: 20% and 8%
Population Mitotic Cells (%) [4]: 16% and 33%
Population Normal (%) [4]: 65% and 57%
Population Pyknosed Nuclei (%) [4]: 32% and 16%
Population Tubulin-Different-Phenotype (%) [4]: 50% and 30%
Population Apoptotic (%) [7]: 89% and 38%
Population Fragmented Nuclei (%) [7]: 36% and 23%
Population Hoechst High Intensity Objects (%) [7]: 16% and 40%
Population Membrane Permeable-Phenotype (%) [7]: 11% and 4%
Population Normal (%) [7]: 83% and 59%
Population Pyknosed Nuclei (%) [7]: 56% and 28%
Population Tubulin-Different-Phenotype (%) [7]: 22% and 14%
Population Apoptotic (%) [8]: 66% and 90%
Population Fragmented Nuclei (%) [8]: 52% and 60%
Population Hoechst High Intensity Objects (%) [8]: 44%
Population Normal (%) [8]: 55%
Population Pyknosed Nuclei (%) [8]: 10% and 27%
Population Tubulin-Different-Phenotype (%) [8]: 38% and 20%

CNC(=O)c1ccc(Nc2ncc(C(F)(F)F)c(NCc3nccnc3N(C)S(C)(=O)=O)n2)cc1 [DEFACTINIB]
Population Apoptotic (%) [1]: 66% and 80%
Population Fragmented Nuclei (%) [1]: 31% and 21%
Population Healthy Nuclei (%) [1]: 51% and 60%
Population Hoechst High Intensity Objects (%) [1]: 12% and 14%
Population Membrane Permeable-Phenotype (%) [1]: 8% and 23%
Population Mitochondria Different-Phenotype (%) [1]: 2% and 4%
Population Mitotic Cells (%) [1]: 33% and 20%
Population Normal (%) [1]: 87% and 85%
Population Pyknosed Nuclei (%) [1]: 17%
Total Cell Count [1]: 217 and 234
Population Apoptotic (%) [2]: 25% and 42%
Population Fragmented Nuclei (%) [2]: 60% and 57%
Population Healthy Nuclei (%) [2]: 32% and 27%
Population Hoechst High Intensity Objects (%) [2]: 22% and 35%
Population Membrane Permeable-Phenotype (%) [2]: 0% and 7%
Population Mitochondria Different-Phenotype (%) [2]: 15% and 23%
Population Mitotic Cells (%) [2]: 75% and 57%
Population Normal (%) [2]: 77% and 64%
Population Pyknosed Nuclei (%) [2]: 6% and 14%
Population Tubulin-Different-Phenotype (%) [2]: 20% and 38%
Total Cell Count [2]: 79 and 73
Population Apoptotic (%) [3]: 90% and 80%
Population Fragmented Nuclei (%) [3]: 24% and 29%
Population Healthy Nuclei (%) [3]: 58%
Population Hoechst High Intensity Objects (%) [3]: 8%
Population Membrane Permeable-Phenotype (%) [3]: 21% and 7%
Population Mitochondria Different-Phenotype (%) [3]: 3%
Population Mitotic Cells (%) [3]: 9% and 20%
Population Normal (%) [3]: 91%
Population Pyknosed Nuclei (%) [3]: 17% and 12%
Total Cell Count [3]: 208 and 174
Population Apoptotic (%) [4]: 42% and 33%
Population Fragmented Nuclei (%) [4]: 42% and 66%
Population Healthy Nuclei (%) [4]: 47% and 25%
Population Hoechst High Intensity Objects (%) [4]: 24% and 47%
Population Membrane Permeable-Phenotype (%) [4]: 12% and 0%
Population Mitochondria Different-Phenotype (%) [4]: 18% and 50%
Population Mitotic Cells (%) [4]: 57% and 66%
Population Normal (%) [4]: 75% and 52%
Population Pyknosed Nuclei (%) [4]: 10% and 7%
Population Tubulin-Different-Phenotype (%) [4]: 54% and 40%
Total Cell Count [4]: 93 and 74
Population Apoptotic (%) [5]: 66% and 85%
Population Fragmented Nuclei (%) [5]: 23% and 35%
Population Healthy Nuclei (%) [5]: 59% and 48%
Population Hoechst High Intensity Objects (%) [5]: 18% and 11%
Population Mitochondria Different-Phenotype (%) [5]: 3% and 7%
Population Mitotic Cells (%) [5]: 33% and 14%
Population Normal (%) [5]: 81% and 88%
Population Pyknosed Nuclei (%) [5]: 16% and 15%
Total Cell Count [5]: 205 and 241
Population Fragmented Nuclei (%) [6]: 55% and 61%
Population Healthy Nuclei (%) [6]: 39% and 19%
Population Hoechst High Intensity Objects (%) [6]: 30% and 29%
Population Mitochondria Different-Phenotype (%) [6]: 5% and 0%
Population Mitotic Cells (%) [6]: 100% and 40%
Population Normal (%) [6]: 69% and 70%
Total Cell Count [6]: 62 and 74
Population Apoptotic (%) [7]: 80% and 73%
Population Fragmented Nuclei (%) [7]: 33% and 25%
Population Healthy Nuclei (%) [7]: 45% and 64%
Population Hoechst High Intensity Objects (%) [7]: 10% and 15%
Population Membrane Permeable-Phenotype (%) [7]: 21% and 10%
Population Mitotic Cells (%) [7]: 20% and 26%
Population Normal (%) [7]: 89% and 84%
Population Pyknosed Nuclei (%) [7]: 21% and 9%
Total Cell Count [7]: 210 and 186
Population Apoptotic (%) [8]: 75% and 50%
Population Fragmented Nuclei (%) [8]: 49% and 57%
Population Healthy Nuclei (%) [8]: 44% and 37%
Population Hoechst High Intensity Objects (%) [8]: 27% and 35%
Population Membrane Permeable-Phenotype (%) [8]: 14% and 0%
Population Mitochondria Different-Phenotype (%) [8]: 10% and 13%
Population Mitotic Cells (%) [8]: 25% and 50%
Population Normal (%) [8]: 72% and 64%
Population Pyknosed Nuclei (%) [8]: 6% and 5%
Population Tubulin-Different-Phenotype (%) [8]: 46% and 26%
Total Cell Count [8]: 87 and 62

— ChEMBL document CHEMBL4689842, “EUbOPEN Chemogenomics Library wave 1” (2021)
